Source: PubChem (several laboratories)
A selection: hits, their analogues and other compounds. The true share with any hit is near 6.1%.
WT yeast gro inh: growth inhibition of WT strain, primary screen, mitochondrial fusion inhibitor project, WT and mutant strains, chemical genetic. mitochondrial fusion phenotypic screen. inhibition, % at 10 µM. 190,000 tested, 2.1% active; in the data active means inhibition above about 58%; tested in S. cerevisiae
Yeast life ext: compounds extending yeast replicative lifespan, primary screen, S. cerevisiae, OD615; S. cerevisiae growth with nicotinamide; deaD strain in restrictive glucose medium; inhibition of the nicotinamide effect, % at 10 µM; 130,000 tested, 0.68% active; AID 775, 2007;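 active means inhibition above a set limit, placed 3 SD over the median of all compounds, cut at about 26% in these data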;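 further: 0% = nicotinamide-treated wells and 100% = cells grown without nicotinamide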
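System: Modified budding yeast, DeaD strain | Buffer or medium: Restrictive glucose medium | Also added: 1.5 mM nicotinamide | Doses: 10 µM single point, 0.25% DMSO | Schedule: 48 h compound exposure at 30 °C, humidified | Detection: Absorbance at 615 nm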
hDAT+cocaine: changed hDAT dopamine uptake under cocaine IC80, either direction, primary screen, cocaine antagonist project, cell-based, LLC-PK1 hDAT, [14C]-dopamine uptake, MLSMR. Sodium-dependent dopamine transporter (Homo sapiens), Q01959. LLC-PK1 hDAT cells, [14C]-dopamine uptake with cocaine IC80; actives deviate in either direction. B-score at 10 µM. 110,000 tested, 1.3% active. AID 449768, 2010;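 active means Z score or B-score, a plate-position-corrected score, falls beyond the plate's 99.7% confidence bounds, in either direction; inactive means both scores lie inside the 99.7% bounds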;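 further: scored against the spread of the other compound wells on the same plate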
Target sequence (Q01959 whole entry, looked up): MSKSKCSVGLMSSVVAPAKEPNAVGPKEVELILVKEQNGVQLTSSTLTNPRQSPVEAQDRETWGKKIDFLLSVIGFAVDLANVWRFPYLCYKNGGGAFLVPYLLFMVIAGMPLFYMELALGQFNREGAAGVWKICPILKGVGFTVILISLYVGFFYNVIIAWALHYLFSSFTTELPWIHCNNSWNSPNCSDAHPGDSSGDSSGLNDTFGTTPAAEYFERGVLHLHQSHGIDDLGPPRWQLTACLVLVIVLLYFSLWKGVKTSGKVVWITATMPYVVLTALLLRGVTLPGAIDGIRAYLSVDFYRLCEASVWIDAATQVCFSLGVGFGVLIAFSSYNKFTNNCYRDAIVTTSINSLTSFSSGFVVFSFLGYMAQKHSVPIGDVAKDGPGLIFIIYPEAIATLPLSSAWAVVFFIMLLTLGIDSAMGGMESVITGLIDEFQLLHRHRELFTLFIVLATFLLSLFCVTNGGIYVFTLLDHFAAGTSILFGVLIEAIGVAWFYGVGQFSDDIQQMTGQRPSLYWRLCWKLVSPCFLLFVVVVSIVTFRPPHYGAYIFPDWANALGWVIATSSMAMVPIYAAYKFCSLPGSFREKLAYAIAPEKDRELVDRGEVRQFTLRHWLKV
Measles CPE: compounds protecting cells from measles virus cytopathic effect, primary screen, measles RdRp inhibitor project, single point, MLSMR library, absorbance; Measles virus-infected cells, CPE protection; protection (pct of control), % at 4 µM; 140,000 tested, 1.5% active; AID 841, 2007; in the data active means protection mostly above about 24%, no sharp cut-off; inactive means mostly below about 26%
BB579 growth dn: growth inhibitors of yeast BB579 in restrictive medium, primary screen, yeast lifespan-shortening project, S. cerevisiae | 140,000 tested, 0.51% active | inhibition, % at 10 µM | OD615, 48 h;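 active means inhibition above a set limit, 3 SD over the mean compound inhibition, cut at about 44% in these data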
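Test system: Saccharomyces cerevisiae DeaD strain BB579, replicative lifespan model yeast | Buffer or medium: Restrictive CSMM-D medium | Doses: One dose, 10 µM compound with 0.25% DMSO | Incubation: 48 h exposure, 30 °C | Detection: Culture absorbance at 615 nm | Control set: Amphotericin B at 10 µg/mL as positive control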
RAM inhibit: inhibitors of the yeast RAM network, primary screen, dse1pr::URA3 reporter, 5-FOA selection. S. cerevisiae dse1pr::URA3 reporter, 5-FOA growth OD615, 2 d; analog-sensitive cbk1-as2 kinase mutant strain. inhibition, % at 50 µM. 190,000 tested, 1.8% active;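 active means inhibition above a set limit, 3 SD over mean compound inhibition, cut at about 8.4% in these data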;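 further: 0% = DMSO-only wells with no growth and 100% = 10 µM 1-NA-PP1 full growth; inhibition rescues growth on 5-FOA so higher OD means more RAM inhibition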
An asterisk follows results filed as active.

O=C(NCCSc1c[nH]c2ccccc12)c1ccc2c(c1)OCO2 was read as WT yeast gro inh 11.6, hDAT+cocaine -0.462 and RAM inhibit 0.7.
Screening O=C(Nc1ccc(Cl)cc1)NC1CCCCC1Cc1ccco1 (stereo not given) returned WT yeast gro inh 75.4*, Yeast life ext -12.5, hDAT+cocaine -1.59, Measles CPE 19.4, BB579 growth dn 8.2 and RAM inhibit 0.8.
For Cc1ccc(S(=O)(=O)NC(=O)c2ccc(-c3ccc(-c4ccccc4)cc3)o2)c(C)c1 the results were WT yeast gro inh 25.7, Yeast life ext -7.3, hDAT+cocaine -2.15*, Measles CPE 1.2, BB579 growth dn -34.5 and RAM inhibit 7.2.
For CC(=O)Cc1nsc(NC(=O)c2ccc(-c3ccc(Cl)c(Cl)c3)o2)n1 the results were WT yeast gro inh 69.2* and RAM inhibit 4.7.
`CC(=O)N1N=C(c2cccc(Cl)c2)OC1c1ccc(C(C)C)cc1` (stereo not given) gave WT yeast gro inh 77.9*, Yeast life ext 0.5, hDAT+cocaine -1.41, Measles CPE 9.0, BB579 growth dn -55.5 and RAM inhibit 1.2.
O=C1CC(N2CCCCCC2)C(=O)N1c1ccc2c(c1)OCO2 (stereo not given) was read as WT yeast gro inh 6.0, Yeast life ext 7.2, hDAT+cocaine 0.134, Measles CPE 6.6, BB579 growth dn -53.9 and RAM inhibit 0.7.
`N#CC(C(=O)OC1CCCCC1)c1nc2ccccc2nc1N1CCOCC1` (stereo not given) gave WT yeast gro inh -4.3, Yeast life ext 7.1, hDAT+cocaine -0.00233, Measles CPE 12.0, BB579 growth dn -26.7 and RAM inhibit 2.9.
Screening CC(C)Oc1cccc(C(=O)Nc2ccc(Br)cc2F)c1 returned WT yeast gro inh 1.0, Yeast life ext -8.0, Measles CPE 7.8, BB579 growth dn 7.4 and RAM inhibit 0.2.
`CCC1=C[C@H]2CN(C1)Cc1c([nH]c3ccccc13)[C@@](C(=O)OC)(c1cc3c(cc1OC)N(C)[C@H]1[C@@](O)(C(=O)OC)[C@H](OC(C)=O)[C@]4(CC)C=CCN5CC[C@]31[C@@H]54)C2` gave hDAT+cocaine -1.07.
Cc1ccccc1OCC(=O)Nc1sc(C(=O)Nc2cccc(C)c2C)c(C)c1C#N was read as WT yeast gro inh 16.3, Yeast life ext -10.2, hDAT+cocaine -0.195, Measles CPE 102.5*, BB579 growth dn -32.9 and RAM inhibit 3.0.
`CC(=O)C1=NN(c2ccccc2)C2(S1)S/C(=C\c1ccccc1)C(=O)N2c1ccccc1` (stereo not given) gave WT yeast gro inh 20.0, Yeast life ext -4.5, hDAT+cocaine 0.758, Measles CPE 34.4*, BB579 growth dn -64.8 and RAM inhibit 3.4.
Screening CCSc1nc(N)c2c3c(sc2n1)CN(C)CC3 returned WT yeast gro inh 0.1, Yeast life ext -11.2, hDAT+cocaine 0.738, Measles CPE 43.8*, BB579 growth dn -6.5 and RAM inhibit 0.5.
COc1cc(/C=N/NC(=O)CN2CCOCC2)ccc1OCc1ccccc1 was read as WT yeast gro inh -5.3, Yeast life ext 0.5, Measles CPE 25.2, BB579 growth dn -25.4 and RAM inhibit -1.3.
Screening FC(F)(F)c1cc(-c2ccco2)nc(-n2nc(C(F)(F)F)cc2C2CC2)n1 returned WT yeast gro inh 28.7, Yeast life ext -18.5, hDAT+cocaine -0.00113, Measles CPE 7.8, BB579 growth dn -8.8 and RAM inhibit 9.1*.
For O=C(CSc1nc2ccc(Cl)cc2[nH]1)NCCc1ccccc1 the results were WT yeast gro inh -11.4, Yeast life ext 2.8, Measles CPE 28.8*, BB579 growth dn -15.3 and RAM inhibit 1.6.
`Cc1ccc(OCCCN2CCCC2)c(C)c1` gave WT yeast gro inh 5.8, Yeast life ext -4.1, hDAT+cocaine -0.374, Measles CPE 15.2, BB579 growth dn -7.6 and RAM inhibit 3.5.
`NC(=O)NC(CCC(=O)O)C(=O)O` (stereo not given) gave hDAT+cocaine -2.13.
Cc1ccccc1-c1nsc(SCC(=O)Nc2ccc3c(c2)OCO3)n1 was read as WT yeast gro inh 2.8, Yeast life ext 0.7, Measles CPE 6.5, BB579 growth dn -5.8 and RAM inhibit 9.4*.
Screening CCN(CC)C(=O)CSc1nc(N)c2c3c(sc2n1)CC(C)CC3 (stereo not given) returned WT yeast gro inh 32.7, Yeast life ext -0.8, hDAT+cocaine 2.12*, Measles CPE 3.5, BB579 growth dn -51.9 and RAM inhibit 0.0.
Cc1ccc(C(=O)COC(=O)c2cc(=O)[nH]c3ccccc23)cc1C was read as WT yeast gro inh 2.4 and RAM inhibit 3.6.
CC(C)c1cc(C(N)=O)c(NC(=O)c2cccc(COc3ccc(Cl)cc3)c2)s1 was read as WT yeast gro inh 64.6*, Yeast life ext -10.1, Measles CPE 21.0, BB579 growth dn -31.2 and RAM inhibit 3.6.
COCc1cc(C)nc(N/N=C/c2ccc(Cl)c(Cl)c2)c1C#N was read as WT yeast gro inh 2.8, Yeast life ext -6.3, Measles CPE 14.1, BB579 growth dn -15.7 and RAM inhibit 0.1.
CCN(C(=O)CSc1nnc(C)n1-c1ccccc1)C1CCS(=O)(=O)C1 (stereo not given) was read as WT yeast gro inh -12.1 and RAM inhibit 3.4.
For O=C(Nc1nnc(C2CC2)s1)c1ccc(S(=O)(=O)c2ccccc2)cc1 the results were WT yeast gro inh -2.9, Yeast life ext 10.7, hDAT+cocaine 0.92, Measles CPE 3.5, BB579 growth dn -43.3 and RAM inhibit 4.0.
`CSc1nccc(N2CCN(c3ccc(F)cc3)CC2)n1` gave WT yeast gro inh 42.0, Yeast life ext -6.5, Measles CPE 7.2, BB579 growth dn -16.8 and RAM inhibit 0.8.
Screening CCOc1ccccc1N1CC(C(=O)Nc2c(C)n(C)n(-c3ccccc3)c2=O)CC1=O (stereo not given) returned WT yeast gro inh -4.8 and RAM inhibit 1.2.
Screening CC(C)(C)[C@H]1C=C(C(=O)N2CCN(Cc3ccccc3)CC2)O[C@@H](OCc2ccc(CO)cc2)C1 returned WT yeast gro inh 72.2*, hDAT+cocaine 1.61 and RAM inhibit 2.2.
`O=[N+]([O-])c1cccc2ccc(/C=C/c3ccc(Cl)cc3)nc12` gave WT yeast gro inh 23.9, Yeast life ext -2.1, Measles CPE 7.1, BB579 growth dn -20.5 and RAM inhibit 6.5.
`CC(=O)c1ccc(N=Cc2c(O)n(-c3cc(Cl)ccc3N3CCOCC3)c(=O)c3ccccc23)cc1` gave WT yeast gro inh 7.0, Yeast life ext -2.6, hDAT+cocaine 0.566, Measles CPE 3.0, BB579 growth dn -27.7 and RAM inhibit 8.6*.
For Cc1ccc([N+](=O)[O-])cc1N/C=C1\CCCCC1=O the results were WT yeast gro inh 7.7 and RAM inhibit 1.3.
For Cc1ccc(C)c(SCC(=O)Nc2cc(C)nn2-c2ccc(F)cc2)c1 the results were WT yeast gro inh 19.0, Yeast life ext 0.8, Measles CPE 10.3, BB579 growth dn -9.4 and RAM inhibit 8.6*.
